Experimental data published in ChEMBL document CHEMBL1122418, “Synthesis of 3-hydroxy-3-cyclohexylbutyric acid derivatives. 2. Cyclic analogues of mevalonic acid” (1983).

Columns and labels:
Assay type in all cases: functional
Rattus norvegicus [1] = species on record: Rattus norvegicus; experiment: Percent inhibition of [14C]acetate incorporation into CO2, after incubation with rat liver slices at 5x10E-3 M concentration
How it was run: (§1)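 Rat liver slices (250 mg) incubated in 4 mL Krebs-Ringer bicarbonate buffer, pH 7.4, with 4 mM [2-14C]acetate, with or without test compound; label recovered in CO2, long-chain fatty acids and cholesterol measured and inhibition calculated against untreated slices. Values are arithmetic means of three determinations.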

Rattus norvegicus [2] = species on record: Rattus norvegicus; experiment: Percent inhibition of [14C]acetate incorporation into CO2, after incubation with rat liver slices at 5x10E-4 M concentration; how it was run: as §1
Rattus norvegicus [3] = species on record: Rattus norvegicus; experiment: Percent inhibition of [14C]acetate incorporation into cholesterol, after incubation with rat liver slices at 5x10E-3 M concentration; how it was run: as §1
Rattus norvegicus [4] = species on record: Rattus norvegicus; experiment: Percent inhibition of [14C]acetate incorporation into long-chain fatty acids, after incubation with rat liver slices at 5x10E-3 M concentration; how it was run: as §1
Rattus norvegicus [5] = species on record: Rattus norvegicus; experiment: Percent inhibition of [14C]acetate incorporation into long-chain fatty acids, after incubation with rat liver slices at 5x10E-4 M concentration; how it was run: as §1
Rattus norvegicus [6] = species on record: Rattus norvegicus; experiment: Percent inhibition of [14C]acetate incorporation into cholesterol, after incubation with rat liver slices at 5x10E-4 M concentration; how it was run: as §1

| Structure (SMILES) | inhibition at 5000 µM (Rattus norvegicus [1]) [%] | inhibition at 500 µM (Rattus norvegicus [2]) [%] | inhibition at 5000 µM (Rattus norvegicus [3]) [%] | inhibition at 5000 µM (Rattus norvegicus [4]) [%] | inhibition at 500 µM (Rattus norvegicus [5]) [%] | inhibition at 500 µM (Rattus norvegicus [6]) [%] |
| --- | --- | --- | --- | --- | --- | --- |
| CC1CC(=O)O[C@H]2CCCC[C@@H]12 (some centres undefined) | 24 | 10 | 39 | 62 | 10 | 10 |
| CC1(O)CC(=O)O[C@H]2CCCC[C@H]21 (some centres undefined) | 37 | 10 | 22 | 47 | 10 | 10 |
| CO[C@H]1CCCC[C@H]1C(C)(O)CC(=O)O (some centres undefined) | – | 39 | – | – | 57 | 25 |
| CC(O)(CC(=O)O)[C@@H]1CCCC[C@@H]1O (some centres undefined) | 62 | 10 | 50 | 68 | 10 | 10 |
| CC(O)(CC(=O)O)C1CCCCC1 (centres undefined) [CYCLOBUTOIC ACID] | – | 62 | – | – | 72 | 32 |
